This sample holds only a part of the variants without activity.
B1: tRNA (parent)
chain: GUUCCGUUGGCGUAAUGGUAACGCGUCUCCCUCCUAAGGAGAAGACUGCGGGUUCGAGUCCCGUACGGAACG

Variants of: B1
Experiment: yeast fitness relative to wild type (ratio to wild type); higher = fitter; tRNA-Arg(CCU), competitive growth, 37 C, YPD
Outline: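 Variants of the tRNA-Arg(CCU) gene, chemically synthesised with a 3% per-site mutation rate at 69 sites, were placed at the native genomic locus in Saccharomyces cerevisiae. The pooled strains were competed in YPD at 37°C for 24 hours in six parallel replicates. Gene amplicons from the start population and from each end population were read by 100-nucleotide paired-end sequencing. Darwinian fitness relative to wild type came from changes in genotype frequencies; genotypes needed ≥ 100 starting reads, and estimates < 0.5 were set to 0.5.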

| Variant | yeast fitness |
| --- | --- |
| G48C U54C | 0.973 |
| G48C U54A | 0.679 |
| G48A G63C | 0.89 |
| U47C G63C | 0.769 |
| G48A C61A | 0.682 |
| G48A C61U | 1.04 |
| G48A G52A G67A | 0.648 |
| G48A G52A G67C | 0.536 |
| G48C C49U U54G C66A | 0.624 |
| C49U C61G | 0.689 |
| C49G G56C A70U | 0.55 |
| G50A G51C | 0.585 |
| G50A G51U | 0.664 |
| U47C G58A | 0.986 |
| U47C C55U | 0.796 |
| U47C C55G | 0.733 |
| U47C C55A | 0.699 |
| C49G U54A | 0.637 |
| C49G U54G | 0.625 |
| U47C G52C | 0.612 |
| G48A C55U A69U | 0.522 |
| G48A G51C G67C | ≤ 0.5 |
| G48C C49U A65U A69U | ≤ 0.5 |
| G48C G51A | 0.849 |

| Variant | yeast fitness |
| --- | --- |
| G48A C61G A70C | 0.531 |
| C49A C61U A65G | 0.568 |
| U47C G51C U59C | ≤ 0.5 |
| G48C G56C | 0.7 |
| U47C C60A | 0.603 |
| G48A G63A A65C | ≤ 0.5 |
| C49A G51C | 0.589 |
| U47C C62U | 0.944 |
| C49U C55U C61U | 0.559 |
| C49U C62U A69U | 0.948 |
| G50A C60G U64G | 0.521 |
| U47C C61U A65U C66U | ≤ 0.5 |
| G50A C66A | 0.516 |
| G50A C66U | 0.783 |
| G48A C55A C60G | 0.513 |
| G48A C55U C60G | 0.727 |
| G50C G51A C55U | 0.549 |
| U47C G67A | 0.874 |
| C49U G68C | 0.801 |
| G50A A65U | 0.703 |
| C49A G68C | 0.578 |
| C49A G68U | 0.723 |
| C49A G68A | 0.64 |
| C49A A57C | 0.573 |

| Variant | yeast fitness |
| --- | --- |
| C49A A57G | 0.835 |
| G50C G51C G56A | 0.602 |
| G48C G63A | 0.877 |
| G48A C60G G63C | ≤ 0.5 |
| C49U G63C G67C | 0.53 |
| C49U G67U A69C | 0.542 |
| G48C A69C | 1.05 |
| G48C C61G | 0.629 |
| C49A C60A A70C | ≤ 0.5 |
| G48A G50U U54G A70U | ≤ 0.5 |
| C49U U59A A65U | ≤ 0.5 |
| U47C A70U | 0.955 |
| U47C A70C | 1.07 |
| G50C G52C | 0.562 |
| C49U A70U | 1 |
| U47C G68A | 0.876 |
| G48A G51C | 0.655 |
| G48A U53C C60A | ≤ 0.5 |
| C49A G50U | 0.694 |
| C49A G50A | 0.672 |
| C49G G50A | 0.667 |
| C49G G50C | 0.613 |
| C49U G51C U64C G68A | ≤ 0.5 |
| U47G C62G A69C | 0.508 |

| Variant | yeast fitness |
| --- | --- |
| U47G C62G A69U | 0.545 |
| C49U G67A A69U | ≤ 0.5 |
| G50C C61G A70C | ≤ 0.5 |
| C49U A69U A70G | 0.687 |
| C49U A57U G67C | ≤ 0.5 |
| G50A C55G C62A | 0.654 |
| G50A C62U G63A | ≤ 0.5 |
| C49A G50U C62U | ≤ 0.5 |
| C49G G50A A57C | ≤ 0.5 |
| U47G C60G C62A A65G | ≤ 0.5 |
| C49G C62U | 0.79 |
| G48C C61A A65U | 0.687 |
| U47G G56A | 0.646 |
| G50A G56A C62G A70U | ≤ 0.5 |
| U47C G58A G67A | 0.584 |
| G50A C66U A69C | 0.531 |
| C49G A57G C61U | 0.584 |
| G50A C62G | 1.03 |
| G50A C62U | 1 |
| G48A C55U A65C | 0.627 |
| G48A C60U A65U | 0.726 |
| G48A C55A G58C | 0.516 |
| G50C A65C | 0.602 |
| G48A G68U A70C | 0.809 |

| Variant | yeast fitness |
| --- | --- |
| G48A C66U A69C | 0.719 |
| U47C A65U | 0.998 |
| G48C G68A | 0.846 |
| G48C G51C U59A | ≤ 0.5 |
| G48A G50A A70U | 0.812 |
| G48A U64C | 0.816 |
| G48A G51C C60A U64C | 0.853 |
| G50A A69U | 1 |
| G48U | 1.03 |
| G48C | 0.977 |
| G48A | 0.982 |
| G48C C60G | 0.719 |
| C49U G67A | 0.879 |
| G50C C55A C60A | ≤ 0.5 |
| G48C C49U C62U | 0.637 |
| C49U U54C C55G | 0.548 |
| G50A U53C C62A A69U | 0.517 |
| C49U C60G | 0.609 |
| C49U C60A | 0.668 |
| G48C U59A C66U | 0.679 |
| U47C C49U | 0.987 |
| U47C C49A | 0.65 |
| G48C C62U A69C | 0.701 |
| C49G U59C | 0.761 |

| Variant | yeast fitness |
| --- | --- |
| C49G U59A | 0.785 |
| C49G U53A | 0.627 |
| U47C A57G | 0.921 |
| G50C A57U | 0.63 |
| C49A U54A | 0.538 |
| C49A U54C | 0.674 |
| C49A U54G | 0.584 |
| G48A G52C A57C | 0.622 |
| C49A C62G | 0.576 |
| C49G C55U | 0.692 |
| C49U G51C C55A | 0.618 |
| U47C G58C A65C | 0.614 |
| U47G G68U | 0.568 |
| G48C C49U A70U | 0.724 |
| G48A A69C | 0.96 |
| G48A G67U | 0.9 |
| C49G C60A | 0.696 |
| C49G C60G | 0.64 |
| G48A G51A U59C | 0.956 |
| C49U U53C | 0.691 |
| C49G A57C | 0.656 |
| C49G A57U | 0.792 |
| C49G A57G | 0.719 |
| G48C G52C A57C G58A A70G | ≤ 0.5 |

| Variant | yeast fitness |
| --- | --- |
| C49U A65U A70U | 0.657 |
| C49G A65G | 0.957 |
| C49G A65U | 0.748 |
| C49U G52C A57C G63C | ≤ 0.5 |
| G48A C62A | 0.978 |
| U47G A70C | 0.685 |
| U47C A57G A69U | 0.569 |
| G48C G51C A57U G68C | ≤ 0.5 |
| G50A C61G | 0.737 |
| G48A C66A | 0.929 |
| C49U G68C A69U | 0.569 |
| C49U G51A A69C | 0.61 |
| C49U C55A C66U | 0.514 |
| U47C G52A C61G | ≤ 0.5 |
| G48C C66U | 0.932 |
| C49A C62U A65G | ≤ 0.5 |
| C49U C62G G68C | 0.536 |
| G48A C61G A65C | ≤ 0.5 |
| C49G C66G G67C | 0.569 |
| C49G U53C C55A G63A | ≤ 0.5 |
| U47C C66U A69C | 0.675 |
| C49U C55A C62U | 0.699 |
| G48A C66A G67A | ≤ 0.5 |
